Results as given in ChEMBL document CHEMBL3856209, “Novel pyrazolopyridine derivatives as potential angiogenesis inhibitors: Synthesis, biological evaluation and transcriptome-based mechanistic analysis” (Eur J Med Chem, 2016).
pIC50: −log10 of the molar value. Active and inactive are the calls of the source. The calls are words filed in the database; no cut-off is given here.

Columns and labels:
HUVEC [1] = experiment: Antimigratory activity in HUVEC at 0.2 to 2 uM after 6 hrs in presence of 5% fetal bovine serum by transwell assay; assay type: functional, cell-based; details: Homo sapiens
Method in brief: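 Serum-starved confluent HUVEC pre-treated overnight with compound or vehicle in 5% FBS medium. Then placed in the upper chamber of 8 µm-pore Transwells (6×10^4 cells/well) and allowed to migrate 6 h toward 5% FBS or starvation medium. Migrated cells fixed, H&E stained, and counted in five fields/well; expressed as % of control; replicates from two independent experiments.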

EA.hy 926 = experiment: Antiproliferative activity against human EAhy926 cells assessed as decrease in cell viability at 0.2 to 2 uM after 24 to 48 hrs in presence of 2.5% fetal bovine serum by MTT assay; assay type: functional, cell-based
Method in brief: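 EA.hy926 seeded at 4×10^3/well, adhered 24 h, and starved 4 h in 0.25% BSA medium. Then treated with compound or 0.1% v/v DMSO in medium with 2.5% FBS for 48 h. MTT 0.5 mg/mL for 4 h, A595 with 630 nm correction, cell number from a standard curve. Expressed as % of DMSO control; replicates from two independent experiments.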

[2] = Antiproliferative activity against human EAhy926 cells assessed as decrease in cell viability after 24 to 48 hrs in presence of 2.5% fetal bovine serum by MTT assay; assay type: functional, cell-based; details: EA.hy 926
Method in brief: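 EA.hy926 in DMEM with 2.5% FBS exposed 48 h to serial 1:2 compound dilutions spanning 0.125–50 μM. Viable cells measured by MTT (0.5 mg/mL, 4 h, A595/630 nm). IC50 (mean ± SEM) fitted by non-linear regression from eight or more points.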

HUVEC [3] = experiment: Inhibition of VEGF-165-induced HUVEC chemotactic migration at 0.2 to 2 uM after 6 hrs by transwell assay; assay type: functional, cell-based; details: Homo sapiens
Method in brief: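 Serum-starved HUVEC were pre-treated overnight with compound or vehicle in 5% FBS medium. Cells were then seeded at 6×10^4 per upper Transwell chamber (8 µm pores) and migrated for 6 h toward VEGF-165 (50 ng/mL) or starvation medium. Migrated cells were ethanol-fixed, stained with H&E and counted in five fields per well. Results are % of control from at least two independent experiments.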

HUVEC [4] = experiment: Antiangiogenic activity in HUVEC assessed as inhibition of VEGF-165-induced tube formation at 0.2 to 2 uM after 24 hrs by matrigel assay; assay type: functional, cell-based; details: Homo sapiens
Method in brief: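 HUVEC seeded at 2×10^4 cells/well on growth factor-reduced Matrigel after pre-starvation, then given compound or vehicle (up to 0.1% v/v DMSO), with or without VEGF-165, for 24 h. Fixed in ice-cold ethanol and stained with haematoxylin-eosin. Tube-like structures counted in at least 5 fields/well and expressed as % of vehicle control; replicates from two independent experiments.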

HUVEC [5] = experiment: Inhibition of total protein tyrosine kinase activity in serum-starved HUVEC at 1 to 4 uM after 2 hrs; assay type: cell-based; details: Homo sapiens
[6] = target: Vascular endothelial growth factor receptor 2 (Homo sapiens) (UniProt P35968); experiment: Inhibition of VEGF-165-induced VEGFR2 autophosphorylation at Tyr1175 in serum-starved HUVEC at 2 uM preincubated for 2 hrs followed by VEGF-165 induction measured after 5 mins by Western blot analysis; assay type: cell-based
Method in brief: (§1)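 Serum-starved HUVEC were given 2 µM compound or vehicle for 2 h, then VEGF-165 (50 ng/mL) or PBS for 5 min. Lysates with equal protein were run on SDS-PAGE and immunoblotted for phospho-VEGFR2 (Tyr951, 996, 1056, 1175), p-AKT Ser473, p-ERK1/2 and the total proteins. Detection was by ECL with densitometry. Phospho signals were normalized to total protein, n = 3.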

[7] = target: Vascular endothelial growth factor receptor 2 (Homo sapiens) (UniProt P35968); experiment: Inhibition of VEGF-165-induced VEGFR2 autophosphorylation in serum-starved HUVEC assessed as decrease in AKT phosphorylation at 2 uM preincubated for 2 hrs followed by VEGF-165 induction measured after 5 mins by Western blot analysis; assay type: cell-based; method in brief: as §1
[8] = target: Vascular endothelial growth factor receptor 2 (Homo sapiens) (UniProt P35968); experiment: Inhibition of VEGF-165-induced VEGFR2 autophosphorylation in serum-starved HUVEC assessed as decrease in ERK1/2 phosphorylation at 2 uM preincubated for 2 hrs followed by VEGF-165 induction measured after 5 mins by Western blot analysis; assay type: cell-based; method in brief: as §1
Mus musculus [9] = experiment: Toxicity in C57BL/6 mouse allografted with mouse LLC cells at 0.05 to 0.2 mg/kg, ip administered thrice a week for 2 weeks starting 24 hrs before tumor implantation by clinical test; assay type: organism-based; details: in vivo
Method in brief: (§2)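 Male C57BL/6 mice, 6–8 weeks old, in groups of 5–6, received 5×10^5 LLC cells sc in the right flank. Compound (0.05–0.2 mg/kg) or DMSO vehicle was given ip thrice weekly for 2 weeks, starting 24 h before implantation. Mice were weighed and examined clinically every other day. At end-point, kidney, lung, spleen, liver and heart sections were H&E-stained and examined microscopically.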

Mus musculus [10] = experiment: Toxicity in C57BL/6 mouse allografted with mouse LLC cells assessed as effect on vital organs at 0.05 to 0.2 mg/kg, ip administered thrice a week for 2 weeks starting 24 hrs before tumor implantation by haematoxylin-eosin staining-based microscopic analysis; assay type: organism-based; details: in vivo; method in brief: as §2
Lewis lung carcinoma = experiment: Antiangiogenic activity in mouse LLC cells allografted in C57BL/6 mouse assessed as decrease of microvessel density in tumor at 0.2 mg/kg, ip administered thrice a week for 2 weeks starting 24 hrs before tumor implantation measured post last dose by IHC analysis; assay type: functional, organism-based
Method in brief: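 Male 6–8 week C57BL/6 mice (groups of 5–6) inoculated sc in the right flank with 5×10^5 LLC cells. Compound (0.2 mg/kg) or DMSO vehicle given ip thrice weekly for 2 weeks, starting 24 h before implantation. Tumors measured by caliper every other day. At end-point, anti-CD31 IHC (1:100) of tumor sections, with immunoreactive cells counted in six high-power fields.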

HUVEC (Homo sapiens) [11] = experiment: Antiproliferative activity against human HUVEC cells assessed as decrease in VEGF-165-induced cell growth at 0.5 to 2 uM after 24 to 48 hrs by MTT assay
HUVEC (Homo sapiens) [12] = experiment: Antiproliferative activity against human HUVEC cells assessed as decrease in VEGF-165-induced cell growth at 0.5 to 2 uM after 24 to 48 hrs by CyQUANT cell proliferation assay

Vascular endothelial growth factor receptor 2 (Homo sapiens), sequence (P35968 whole entry): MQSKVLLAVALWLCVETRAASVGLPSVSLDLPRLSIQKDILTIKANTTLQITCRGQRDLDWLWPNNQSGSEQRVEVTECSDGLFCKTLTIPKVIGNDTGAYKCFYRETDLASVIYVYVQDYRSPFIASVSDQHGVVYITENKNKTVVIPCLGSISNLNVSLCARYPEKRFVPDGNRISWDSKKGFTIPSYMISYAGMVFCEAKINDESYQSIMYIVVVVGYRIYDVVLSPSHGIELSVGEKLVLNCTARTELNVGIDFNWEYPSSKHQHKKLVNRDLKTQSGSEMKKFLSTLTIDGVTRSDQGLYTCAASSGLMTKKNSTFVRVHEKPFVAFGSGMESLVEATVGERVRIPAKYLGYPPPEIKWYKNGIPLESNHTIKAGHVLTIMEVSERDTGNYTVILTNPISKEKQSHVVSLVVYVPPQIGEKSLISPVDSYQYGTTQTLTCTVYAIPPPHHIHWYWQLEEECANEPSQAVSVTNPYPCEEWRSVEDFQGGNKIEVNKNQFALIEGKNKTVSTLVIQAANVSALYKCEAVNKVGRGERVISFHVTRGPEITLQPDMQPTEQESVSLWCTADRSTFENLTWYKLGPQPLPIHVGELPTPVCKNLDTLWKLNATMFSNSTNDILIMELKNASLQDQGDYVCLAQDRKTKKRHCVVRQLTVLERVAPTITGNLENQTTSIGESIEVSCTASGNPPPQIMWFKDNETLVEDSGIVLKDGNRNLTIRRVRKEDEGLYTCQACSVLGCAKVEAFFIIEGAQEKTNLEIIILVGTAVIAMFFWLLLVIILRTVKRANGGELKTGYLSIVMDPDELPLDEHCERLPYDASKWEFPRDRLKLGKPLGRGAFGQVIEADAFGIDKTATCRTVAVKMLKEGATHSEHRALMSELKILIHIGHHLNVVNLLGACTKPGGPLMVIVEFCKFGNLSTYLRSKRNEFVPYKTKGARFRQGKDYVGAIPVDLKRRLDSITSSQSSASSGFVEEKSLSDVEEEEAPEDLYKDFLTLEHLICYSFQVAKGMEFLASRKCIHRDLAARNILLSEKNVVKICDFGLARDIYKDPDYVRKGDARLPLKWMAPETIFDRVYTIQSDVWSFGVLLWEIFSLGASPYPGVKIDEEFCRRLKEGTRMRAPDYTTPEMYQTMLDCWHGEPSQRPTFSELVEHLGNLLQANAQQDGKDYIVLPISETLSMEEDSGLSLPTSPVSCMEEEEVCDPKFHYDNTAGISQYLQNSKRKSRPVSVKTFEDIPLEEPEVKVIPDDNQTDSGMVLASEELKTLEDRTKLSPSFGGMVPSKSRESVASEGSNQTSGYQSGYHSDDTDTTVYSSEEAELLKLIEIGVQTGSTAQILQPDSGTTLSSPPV

SMILES: COc1ccc(Cn2nc(-c3ccccc3)c3cc(Nc4ccccc4)nc(N4CCNCC4)c32)cc1
- Activity (HUVEC [1]): Active
- Activity (EA.hy 926): Active
- pIC50 [2]: 4.85
- inhibition (HUVEC [3]): Active
- inhibition (HUVEC [4]): Active
- inhibition (HUVEC [5]): Active
- inhibition [6]: Active
- inhibition [7]: Active
- inhibition [8]: Active
- Activity (Mus musculus [9]): Non-Toxic
- Activity (Mus musculus [10]): Non-Toxic
- Activity (Lewis lung carcinoma): Active
- Activity (HUVEC (Homo sapiens) [11]): Active
- Activity (HUVEC (Homo sapiens) [12]): Active
